Test results as given in ChEMBL document CHEMBL4706521, “Synthesis of indole inhibitors of silent information regulator 1 (SIRT1), and their evaluation as cytotoxic agents” (Eur J Med Chem, 2020).

Assays:
HepG2 = assay: Cytotoxicity against human HepG2 cells assessed as cell viability measured after 48 hrs by MTT assay; type: functional, cell-based; conditions: HepG2, 48 h
HEK-293T = assay: Cytotoxicity against human HEK293T cells assessed as cell viability measured after 48 hrs by MTT assay; type: cell-based
A549 = assay: Cytotoxicity against human A549 cells assessed as cell viability measured after 48 hrs by MTT assay; type: functional, cell-based; conditions: A549, 48 h
In short: (§1)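 Cells were seeded at 5×10^4 cells/mL and allowed to adhere for 24 h. Compounds in DMSO were tested at final 0.01, 0.1, 1, 10 and 100 μM for 48 h. MTT was then added, followed by isopropanol-HCl. OD was read at 570/630 nm, and IC50 was calculated from OD.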

HT-29 = assay: Cytotoxicity against human HT-29 cells assessed as cell viability measured after 48 hrs by MTT assay; type: functional, cell-based; conditions: HT-29, 48 h; in short: as §1
HCT-116 = assay: Cytotoxicity against human HCT-116 cells assessed as cell viability measured after 48 hrs by MTT assay; type: functional, cell-based; conditions: HCT-116, 48 h
K562 = assay: Cytotoxicity against human K562 cells assessed as cell viability measured after 48 hrs by MTT assay; type: functional, cell-based; conditions: K562, 48 h
In short: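 Cells were seeded at 5×10^4 cells/mL and kept in suspension 2 h before dosing. Compounds were added from DMSO at final 0.01–100 μM (tenfold series) for 48 h. MTT was applied, then isopropanol-HCl, with OD read at 490 and 630 nm. IC50 was obtained from OD.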

[1] = biological target: T1, NAD-dependent protein deacetylase sirtuin-2 (Homo sapiens) (UniProt Q8IXJ6); assay: Inhibition of recombinant human SIRT2 expressed in baculovirus infected SF9 cells expression system using RHKK(Ac)W-NH2 as substrate at 10 uM measured after 20 mins by HPLC method
T1 sequence (whole entry): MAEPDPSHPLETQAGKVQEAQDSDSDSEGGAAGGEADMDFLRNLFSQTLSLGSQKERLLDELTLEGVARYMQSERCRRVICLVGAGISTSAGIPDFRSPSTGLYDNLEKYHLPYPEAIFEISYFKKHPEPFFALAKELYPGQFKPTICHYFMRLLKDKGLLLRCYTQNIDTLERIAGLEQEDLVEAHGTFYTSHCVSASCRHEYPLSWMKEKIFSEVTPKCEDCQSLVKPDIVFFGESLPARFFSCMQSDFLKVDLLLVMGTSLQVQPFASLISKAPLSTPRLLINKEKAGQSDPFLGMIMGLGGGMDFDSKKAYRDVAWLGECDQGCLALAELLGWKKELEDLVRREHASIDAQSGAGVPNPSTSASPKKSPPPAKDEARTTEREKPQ
In short: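 SIRT2 at about 100 nM (nominal) started the reaction, without preincubation, in kit buffer pH 8.0 with 2 mM NAD+ and 250 μM RHKK(Ac)W-NH2. Final DMSO was 1%. Reactions ran 20 min at 37 °C, keeping conversion at 2–8%, and were stopped with TFA. Substrate and product were separated by C18 HPLC (10–50% B gradient) and detected at 220 nm. Peak areas gave % conversion. Results were reported as IC50 (95% CI) or % inhibition (SD), from at least duplicates.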

MCF7 = assay: Cytotoxicity against human MCF7 cells assessed as cell viability measured after 48 hrs by MTT assay; type: functional, cell-based; conditions: MCF7, 48 h
NCI-H460 = assay: Cytotoxicity against human NCI-H460 cells assessed as cell viability measured after 48 hrs by MTT assay; type: functional, cell-based; conditions: NCI-H460, 48 h
HUVEC = assay: Cytotoxicity against human HUVEC cells assessed as cell viability measured after 48 hrs by MTT assay; type: cell-based; in short: as §1
[2] = biological target: T2, NAD-dependent protein deacetylase sirtuin-1 (Homo sapiens, UniProt Q96EB6); assay: Inhibition of recombinant human SIRT1 (193 to 741 residues) expressed in Escherichia coli expression system using RHKK(Ac)W-NH2 as substrate measured after 2 hrs by HPLC method
T2 sequence (Q96EB6 whole entry): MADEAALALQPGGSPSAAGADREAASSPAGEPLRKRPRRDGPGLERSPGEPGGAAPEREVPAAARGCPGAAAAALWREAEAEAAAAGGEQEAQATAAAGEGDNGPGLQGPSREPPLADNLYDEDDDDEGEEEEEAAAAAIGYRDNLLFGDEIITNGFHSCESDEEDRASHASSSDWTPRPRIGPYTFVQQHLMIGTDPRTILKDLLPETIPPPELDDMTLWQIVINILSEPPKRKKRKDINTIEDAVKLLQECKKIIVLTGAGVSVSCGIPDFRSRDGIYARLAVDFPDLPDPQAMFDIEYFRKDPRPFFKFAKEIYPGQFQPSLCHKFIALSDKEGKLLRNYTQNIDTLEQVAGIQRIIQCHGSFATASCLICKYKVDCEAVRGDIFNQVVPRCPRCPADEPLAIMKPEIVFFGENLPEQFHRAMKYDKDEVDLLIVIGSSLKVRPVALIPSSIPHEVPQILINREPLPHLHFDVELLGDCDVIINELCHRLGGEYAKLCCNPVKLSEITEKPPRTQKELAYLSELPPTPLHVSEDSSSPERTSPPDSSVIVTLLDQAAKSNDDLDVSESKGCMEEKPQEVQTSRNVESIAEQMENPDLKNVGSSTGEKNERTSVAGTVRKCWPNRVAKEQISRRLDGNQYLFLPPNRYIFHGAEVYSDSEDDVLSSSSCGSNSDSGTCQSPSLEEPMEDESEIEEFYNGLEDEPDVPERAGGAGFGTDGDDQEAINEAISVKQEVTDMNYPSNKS

[3] = biological target: T3, NAD-dependent protein deacetylase sirtuin-2 (Homo sapiens, UniProt Q8IXJ6); assay: Inhibition of recombinant human SIRT2 expressed in baculovirus infected SF9 cells expression system using RHKK(Ac)W-NH2 as substrate measured after 20 mins by HPLC method
T3 sequence (Q8IXJ6 whole entry): T1 sequence (whole entry)

Row | Compound | inhibition [1] | IC50 [2] | IC50 [3] | IC50 (HepG2) | IC50 (HEK-293T) | IC50 (A549) | IC50 (HT-29) | IC50 (HCT-116) | IC50 (K562) | IC50 (MCF7) | IC50 (NCI-H460) | IC50 (HUVEC)
1 | CC[C@@]1(O)C(=O)OCc2c1cc1n(c2=O)Cc2cc3ccccc3nc2-1 [CAMPTOTHECIN] |  |  |  | 0.04 µM | 5.65 µM | 1.56 µM | > 100 µM | 0.05 µM | 0.32 µM | 1.67 µM | 0.12 µM | < 0.01 µM
2 | NC(=O)C1CCCc2c1[nH]c1ccc(Cl)cc21 (configuration not stated) | 84% |  |  | 44 µM | 51 µM | 29 µM | > 100 µM | 37 µM | 60 µM | 37 µM | 48 µM | 15 µM
3 | NC(=O)Cc1cc2cc(Cl)ccc2[nH]1 | 1.7% | 90 µM |  | > 100 µM | > 100 µM | > 100 µM | > 100 µM | > 100 µM | > 100 µM | > 100 µM | > 100 µM | > 100 µM

Second part, led by results:

Row | inhibition [1] | IC50 [2] | IC50 [3] | Compound | IC50 (HepG2) | IC50 (HEK-293T) | IC50 (A549) | IC50 (HT-29) | IC50 (HCT-116) | IC50 (K562) | IC50 (MCF7) | IC50 (NCI-H460) | IC50 (HUVEC)
4 | -5.5% | 14 µM |  | CCc1c(CC(N)=O)[nH]c2ccc(Cl)cc12 | > 100 µM | 77 µM | > 100 µM | > 100 µM | 52 µM | 87 µM | > 100 µM | 70 µM | 58 µM
5 |  | > 100 µM |  | NC(=O)Cc1[nH]c2ccc(Cl)cc2c1CC(N)=O | > 100 µM | > 100 µM | > 100 µM | > 100 µM | > 100 µM | > 100 µM | > 100 µM | > 100 µM | > 100 µM
6 |  |  | 0.93 µM | NC(=O)Cc1[nH]c2ccc(Cl)cc2c1Cc1ccccc1 |  |  |  |  |  |  |  |  | 
